Test results reported in ChEMBL document CHEMBL3612047, “Synthesis, antiproliferative activity and possible mechanism of action of novel 2-acetamidobenzamides bearing the 2-phenoxy functionality” (Bioorg Med Chem, 2015).
Active and inactive are the calls of the source. The rule behind the calls is not given here.

Key:
[1] = system: SW-620; test: Growth inhibition of human SW620 cells by NCI standard protocol based method; format: functional
Procedure, shortened: (§1)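 NCI 60-cell-line screen, standard NCI protocol. Single high dose of 10⁻⁵ M first, then a 5-dose assay across the full panel. Reported as GI₅₀, TGI and LC₅₀, the molar concentrations giving 50% net growth inhibition, total growth inhibition and 50% net cell death. Where an effect was not reached, the highest tested concentration was used.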

[2] = system: K562; test: Induction of mitotic arrest in human K562 cells; format: functional, cell-based
[3] = Growth inhibition of human COLO205 cells by NCI standard protocol based method; format: functional; settings: COLO 205
Procedure, shortened: (§2)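 NCI full 60-cell-line panel, 5-dose assay to the NCI standard protocol. GI₅₀ is the molar concentration inhibiting 50% net cell growth. Mean graph midpoint is averaged over all lines; where the effect is not reached, the highest tested concentration is used.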

[4] = system: NCI-H23; test: Growth inhibition of human NCI-H23 cells by NCI standard protocol based method; format: functional; procedure, shortened: as §2
[5] = Growth inhibition of human HCC2998 cells by NCI standard protocol based method; format: functional; settings: HCC 2998; procedure, shortened: as §2
[6] = system: UACC-62; test: Growth inhibition of human UACC62 cells by NCI standard protocol based method; format: functional; procedure, shortened: as §1
[7] = system: MCF7; test: Growth inhibition of human MCF7 cells by NCI standard protocol based method; format: functional; procedure, shortened: as §2
[8] = Growth inhibition of human HOP92 cells by NCI standard protocol based method; format: functional; settings: HOP-92; procedure, shortened: as §2
[9] = system: IGROV-1; test: Growth inhibition of human IGROV1 cells by NCI standard protocol based method; format: functional; procedure, shortened: as §2
[10] = system: HCT-15; test: Growth inhibition of human HCT15 cells by NCI standard protocol based method; format: functional; procedure, shortened: as §2
[11] = Growth inhibition of human SF539 cells by NCI standard protocol based method; format: functional; settings: SF-539; procedure, shortened: as §2
[12] = system: HT-29; test: Growth inhibition of human HT-29 cells by NCI standard protocol based method; format: functional; procedure, shortened: as §2
[13] = system: MDA-MB-468; test: Growth inhibition of human MDA-MB-468 cells by NCI standard protocol based method; format: functional; procedure, shortened: as §2
[14] = system: SK-OV-3; test: Growth inhibition of human SKOV3 cells by NCI standard protocol based method; format: functional; procedure, shortened: as §1
[15] = system: HOP-62; test: Growth inhibition of human HOP62 cells by NCI standard protocol based method; format: functional; procedure, shortened: as §2
[16] = system: M14; test: Growth inhibition of human M14 cells by NCI standard protocol based method; format: functional; procedure, shortened: as §2
[17] = system: HL-60(TB); test: Growth inhibition of human HL-60(TB) cells by NCI standard protocol based method; format: functional
Procedure, shortened: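 Tested in the NCI 60-cell-line screen under its standard protocol. A single-dose prescreen was run at 10⁻⁵ M, then a five-dose assay. GI50 is the molar concentration that inhibits net cell growth by 50%.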

[18] = molecular target: Tubulin (Homo sapiens) (UniProt P68371+Q9H4B7+P0DPH7+P68366+Q13509+Q71U36+P04350+Q3ZCM7+P07437+P68363+Q9BQE3+Q6PEY2+Q13885+Q9BVA1+Q9BUF5); test: Inhibition of colchicine binding to tubulin (unknown origin); format: protein-complex assay
[19] = system: K562; test: Growth inhibition of human K562 cells at 10 uM incubated for 24 hrs by trypan blue dye exclusion assay; format: functional; settings: K562, 24 h, read-out: GI
Procedure, shortened: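 K562 cells in medium with 5% FBS at 37 °C, 5% CO₂. About 2 × 10⁵ cells/mL cultured 24 h, then compound added at 10 μM. After 24 h exposure, cells counted by hemocytometer and viability scored by trypan blue exclusion, reported as percent growth inhibition.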

[20] = system: MDA-MB-435; test: Growth inhibition of human MDA-MB-435 cells by NCI standard protocol based method; format: functional; procedure, shortened: as §2
[21] = system: A498; test: Growth inhibition of human A498 cells by NCI standard protocol based method; format: functional; procedure, shortened: as §2
[22] = system: OVCAR-3; test: Growth inhibition of human OVCAR3 cells by NCI standard protocol based method; format: functional; procedure, shortened: as §2
[23] = system: SF-268; test: Growth inhibition of human SF268 cells by NCI standard protocol based method; format: functional; procedure, shortened: as §2
[24] = Growth inhibition of human NCI60 cells by NCI standard protocol based method; format: functional; settings: for TGI: read-out: pTGI (converted); procedure, shortened: as §2
[25] = system: K562; test: Selectivity index, ratio of IC50 for human HuDe cells to IC50 human K562 cells
Procedure, shortened: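 Index taken as the ratio of HuDe to K562 IC₅₀. For K562: about 2 × 10⁵ cells/mL, compounds added at graded concentrations, viable count by trypan blue exclusion with a hemocytometer after 24 h. For HuDe primary epidermal cells: 2 × 10⁴ cells/mL, drugs or 0.1% DMSO added 24 h after seeding, MTT read at 570 nm (690 nm blank) after 72 h.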

[26] = system: SK-MEL-2; test: Growth inhibition of human SK-MEL-2 cells by NCI standard protocol based method; format: functional; procedure, shortened: as §2
[27] = Growth inhibition of human RXF393 cells by NCI standard protocol based method; format: functional; settings: RXF 393; procedure, shortened: as §2
[28] = system: SNB-75; test: Growth inhibition of human SNB75 cells by NCI standard protocol based method; format: functional; procedure, shortened: as §1
[29] = system: CCRF-CEM; test: Growth inhibition of human CCRF-CEM cells by NCI standard protocol based method; format: functional; procedure, shortened: as §2
[30] = system: K562; test: Growth inhibition of human K562 cells by NCI standard protocol based method; format: functional; procedure, shortened: as §2
[31] = system: KM12; test: Growth inhibition of human KM12 cells by NCI standard protocol based method; format: functional; procedure, shortened: as §2
[32] = Growth inhibition of human RPMI8226 cells by NCI standard protocol based method; format: functional; settings: RPMI-8226; procedure, shortened: as §2
[33] = system: PC-3; test: Growth inhibition of human PC3 cells by NCI standard protocol based method; format: functional; procedure, shortened: as §2
[34] = Growth inhibition of human SF295 cells by NCI standard protocol based method; format: functional; settings: SF-295; procedure, shortened: as §2
[35] = system: ACHN; test: Growth inhibition of human ACHN cells by NCI standard protocol based method; format: functional; procedure, shortened: as §2
[36] = system: K562; test: Growth inhibition of human K562 cells incubated for 24 hrs by trypan blue dye exclusion assay; format: functional, cell-based; settings: K562, 24 h
Procedure, shortened: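 K562 cells, about 2 × 10⁵ cells/mL, precultured 24 h, then exposed 24 h to a range of compound concentrations. Viable cells counted by hemocytometer with trypan blue exclusion to derive IC₅₀.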

[37] = system: OVCAR-5; test: Growth inhibition of human OVCAR5 cells by NCI standard protocol based method; format: functional; procedure, shortened: as §2
[38] = system: SR; test: Growth inhibition of human SR cells by NCI standard protocol based method; format: functional; procedure, shortened: as §1
[39] = system: DU-145; test: Growth inhibition of human DU145 cells by NCI standard protocol based method; format: functional; procedure, shortened: as §2
[40] = Growth inhibition of human MOLT4 cells by NCI standard protocol based method; format: functional; settings: MOLT-4; procedure, shortened: as §2
[41] = system: 786-0; test: Growth inhibition of human 786-0 cells by NCI standard protocol based method; format: functional; procedure, shortened: as §2
[42] = system: U-251; test: Growth inhibition of human U251 cells by NCI standard protocol based method; format: functional; procedure, shortened: as §1
[43] = system: CAKI-1; test: Growth inhibition of human CAKI-1 cells by NCI standard protocol based method; format: functional; procedure, shortened: as §2
[44] = system: UO-31; test: Growth inhibition of human UO31 cells by NCI standard protocol based method; format: functional; procedure, shortened: as §1
[45] = system: NCI-H226; test: Growth inhibition of human NCI-H226 cells by NCI standard protocol based method; format: functional; procedure, shortened: as §2

## NC(=O)c1cc(Cl)ccc1NC(=O)COc1ccccc1
[1]
  GI50: 2580 nM
[2]
  Activity: Active
[3]
  GI50: 2510 nM
[4]
  GI50: 5900 nM
[5]
  GI50: 12100 nM
[6]
  GI50: 5420 nM
[7]
  GI50: 1810 nM
[8]
  GI50: 5700 nM
[9]
  GI50: 5600 nM
[10]
  GI50: 1570 nM
[11]
  GI50: 1800 nM
[12]
  GI50: 1740 nM
[13]
  GI50: 1740 nM
[14]
  GI50: 8150 nM
[15]
  GI50: 5880 nM
[16]
  GI50: 2210 nM
[17]
  GI50: 3290 nM
[18]
  inhibition: inactive
[19]
  inhibition of growth at 10 µM: 87%
[20]
  GI50: 356 nM
[21]
  GI50: 1410 nM
[22]
  GI50: 2300 nM
[23]
  GI50: 9890 nM
[24]
  GI50: 4900 nM
  LC50: 100000 nM
  TGI: 72400 nM
[25]
  Ratio IC50: 621.38
[26]
  GI50: 5080 nM
[27]
  GI50: 3930 nM
[28]
  GI50: 1810 nM
[29]
  GI50: 3070 nM
[30]
  GI50: 854 nM
[31]
  GI50: 2130 nM
[32]
  GI50: 4330 nM
[33]
  GI50: 3220 nM
[34]
  GI50: 1960 nM
[35]
  GI50: 10700 nM
[36]
  IC50: 1300 nM
[37]
  GI50: 3860 nM
[38]
  GI50: 777 nM
[39]
  GI50: 6010 nM
[40]
  GI50: 8140 nM
[41]
  GI50: 9540 nM
[42]
  GI50: 2340 nM
[43]
  GI50: 4180 nM
[44]
  GI50: 17500 nM

## COc1ccc(NC(=O)COc2ccccc2)c(C(N)=O)c1
[1]
  GI50: 448 nM
[2]
  Activity: Active
[3]
  GI50: 487 nM
[4]
  GI50: 1380 nM
[5]
  GI50: 2340 nM
[45]
  GI50: 21500 nM
[6]
  GI50: 1050 nM
[7]
  GI50: 497 nM
[8]
  GI50: 414 nM
[9]
  GI50: 4750 nM
[10]
  GI50: 432 nM
[11]
  GI50: 441 nM
[12]
  GI50: 388 nM
[13]
  GI50: 345 nM
[14]
  GI50: 2990 nM
[15]
  GI50: 1010 nM
[16]
  GI50: 514 nM
[17]
  GI50: 340 nM
[18]
  inhibition: inactive
[19]
  inhibition of growth at 10 µM: 85.3%
[20]
  GI50: 121 nM
[21]
  GI50: 304 nM
[22]
  GI50: 375 nM
[23]
  GI50: 2420 nM
[24]
  GI50: 891 nM
  LC50: 97700 nM
  TGI: 49000 nM
[25]
  Ratio IC50: 856.28
[26]
  GI50: 611 nM
[27]
  GI50: 1400 nM
[28]
  GI50: 245 nM
[29]
  GI50: 487 nM
[30]
  GI50: 245 nM
[31]
  GI50: 388 nM
[32]
  GI50: 1170 nM
[33]
  GI50: 464 nM
[34]
  GI50: 650 nM
[35]
  GI50: 2250 nM
[36]
  IC50: 1100 nM
[37]
  GI50: 5400 nM
[38]
  GI50: 392 nM
[39]
  GI50: 1870 nM
[40]
  GI50: 2000 nM
[41]
  GI50: 2100 nM
[42]
  GI50: 664 nM
[43]
  GI50: 721 nM
[44]
  GI50: 8720 nM
